Results on 48 sequences are retold here after the EternaBench riboswitch data.

For the data set, the system named is MS2 coat protein. The data set is described as follows: apparent Kd, MS2 coat protein; higher = weaker binding; RNA-MaP array; FMN 200 µM where present. In a few lines: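 Designs on Illumina sequencing-chip clusters, transcribed by stalled E. coli RNA polymerase, were exposed to SNAP-549-labelled MS2 coat protein in doubling steps from 0.7 or 1.5 nM up to 3 µM, without and then with constant ligand. The buffer held 100 mM Tris-HCl pH 7.5, 80 mM KCl, 4 mM MgCl2, BSA, DTT, yeast tRNA and Tween-20. Apparent Kd values are medians of filtered per-cluster binding-curve fits to green signal normalised to red-channel RNA signal and control-cluster median Fmax.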

Setting [1] is: designed as: OFF switch for flavin mononucleotide, no ligand.
Where [2] appears, read: ligand present: flavin mononucleotide, designed as: OFF switch for flavin mononucleotide.
[3] abbreviates: designed as: ON switch for flavin mononucleotide, no ligand.
Where [4] appears, read: ligand present: flavin mononucleotide, designed as: ON switch for flavin mononucleotide.

As for “UGAACUAUGUAGAAGGCCCAUAUUUAUAUAUAGGGAGGAUAUACAUGAGGAUCACCCAUGUAUAGAGCAAGAGGACUUGUCAGU”, the “apparent Kd” value is 6.34 nM under setting [1] and 7.07 nM under setting [2].

As for “GUGUAGAUAGGAUAUACGAGAGUCUAGCGAAGCUAGAUUCUACAUGAGGAUCACCCAUGUAGAAGGGUCUACAC”, the “apparent Kd” value under setting [1] was determined as 16.5 nM and the “apparent Kd” value under setting [2] turned out to be 19.2 nM.

For “AUAUGAUAGAUAGGAUAUACUGAGGUUGAAUGGGUAGAAGGAUCGAUAGGGAAGACUACAUGAGGAUCACCCAUGUUGUGUAUU”, the “apparent Kd” value was 151 nM under setting [3] and 81.6 nM under setting [4].

For “UAAAUUAACAAGAAGGCUAACAUGAGGAUCACCCAUGUUGUACAUGGAUAUAGAGGAUAUUGCUAUUAAUUAUUUAUCAUAAUU”, the “apparent Kd” value runs as follows: under setting [1], 21.2 nM; under setting [2], 18.9 nM.

For “AAAUAGUUAGGAUAUACAUGAGGAUCACCCAUGUGGACUGAUGGCGAUUGAUUCAGUGGUAGAAGGGACUCAAA”, the “apparent Kd” value runs as follows: under setting [1], 37.4 nM; under setting [2], 56.4 nM.

“UCCUGAUCGAGAGGUAGGAGUGGUAGAAGGCGACCGGUGCCAGAUGACAUGAGGAUCACCCAUGUCGAGGAUAUACCACAGAAU”: the “apparent Kd” value by setting is: under setting [1], 7.03 nM; under setting [2], 12.3 nM.

Turning to “CCGAUGCUUAUAAAACAUGAGGAUCACCCAUGUGAGACACAUGAGGAUAUGCAGGUCAAAGACUUGCAGAAGGCAUAGCGUCGG”, the “apparent Kd” value under setting [3] worked out at 644 nM and the “apparent Kd” value under setting [4] turned out to be 61.8 nM.

In the case of “GGACGUCACAUGAACAUGAGGAUCACCCAUGUAAAUUCUCAUGAGGAUAUGGAUCCUAAUUGGAUCCAGAAGGCAUGGACGUCC”, the “apparent Kd” value reads like this: under setting [3], 960 nM; under setting [4], 373 nM.

Turning to “CACAUGUGAGGAUAUGUACGAGGCCCGGACGGGUCUCGCAGGCAGAAGGCACAUGAGGAUCACCCAUGUGACCG”, the “apparent Kd” value is 23.9 nM under setting [1] and 66.7 nM under setting [2].

With “AGGGUGGGCUCAGGAUAUCAGGAAGGGAUGUGGACAUGAGGAUCACCCAUGUACCAGUGUUGUUAUGAGAAGGGAGAUAUUGUA”, the “apparent Kd” value under setting [3] turned out to be 16.7 nM and the “apparent Kd” value under setting [4] worked out at 13.5 nM.

As to “GACAGACAUGAGGAUCACCCAUGUGAAAACGUACAAGGAUAUGUGUGGAAACCGUACUAUACAGAAGGUGUCUGUC”, the “apparent Kd” value under setting [3] turned out to be 94.5 nM and the “apparent Kd” value under setting [4] amounted to 87 nM.

With “UCGCGGGUGCAGAAGGGAUAGGCCUAUUUUCGUGGUGUCCAAACUUAACAUGAGGAUCACCCAUGUCAGGAUAUGCCCACGCGA”, the “apparent Kd” value was found to be 29.5 nM under setting [1] and 52.7 nM under setting [2].

Regarding “AUAAUGUGAGGAUAUCAGUAGUAUUGCUUCGGCAAUACUACUGAGAAGGCACAUGAGGAUCACCCAUGUGAUCA”, the “apparent Kd” value by setting is: under setting [1], 1380 nM; under setting [2], 32.8 nM.

For “GUAGUGCUCAUAGGAUAUCGGGAACGACUUAGACAGGUCGUACAUGAGGAUCACCCAUGUAAAGUCGAGAAGGGUGAUCACGCC”, the “apparent Kd” value came out at 592 nM under setting [3] and 160 nM under setting [4].

On to “AAAGACAUGGUGCAGGAUAUAUUAAUAGUCACAUGAGGAUCACCCAUGUUCAGAUAUCUGAACGAGUAGAAGGGCGAUGAAAAAA”, for which the “apparent Kd” value runs as follows: under setting [3], 602 nM; under setting [4], 589 nM.

Consider “CAGUACUGAGGAUAUACAUGAGGAUCACCCAUGUGUCCUGGCUAGGAUACUAGCAAAGGUAGAAGGCAGUACUG”, for which the “apparent Kd” value by setting is: under setting [1], 16.6 nM; under setting [2], 125 nM.

In the case of “UAUGGUAAAGUCAGGAUAUACGUACAUCAUUCUAGGUAGAAGGGACAUGAGGAUCACCCAUGUAUGGUAGUGUU”, the “apparent Kd” value under setting [1] turned out to be 62.2 nM and the “apparent Kd” value under setting [2] was 67.6 nM.

With “UUAUGGAUCACAGGAUAUCCAAGGGCGCGUCUGGCGCGCUCACAUGAGGAUCACCCAUGUCGAGUGGAGAAGGGUGGUUGACGG”, the “apparent Kd” value by setting is: under setting [3], 466 nM; under setting [4], 68.3 nM.

With “CCAGCGUAUGUGAGGAUAUGCUGGUCCUUGGAUCAGCAGAAGGCACAUGAGGAUCACCCAUGUGGAGACGUUGG”, the “apparent Kd” value stood at 21.8 nM under setting [1] and 102 nM under setting [2].

As to “UUUAUGUCAGGAUAUGAUUAGAUCUACUUUUGUAGAUCUAAUCAGAAGGGACAUGAGGAUCACCCAUGUUUUUU”, the “apparent Kd” value by setting is: under setting [1], 44.8 nM; under setting [2], 252 nM.

Regarding “CGCGAAAACAUAGGAUAUUGAUACAUGAGGAUCACCCAUGUCAACCAUGAAGCUCGAAUUGUUGACAAGAAGGAUGAGGUCGCG”, the “apparent Kd” value under setting [3] was 77.1 nM and the “apparent Kd” value under setting [4] was 57.2 nM.

As to “GUCGAGUGAGGAUAUGGUGAGUAGUGCCUGAGCGCUGCUCACCAGAAGGCACAUGAGGAUCACCCAUGUAUGAC”, the “apparent Kd” value was found to be 18.2 nM under setting [1] and 23.9 nM under setting [2].

On to “GACAAACAUGAGGAUCACCCAUGUUCAAACGAACAAGGAUAUGUGUGGAAACCGUACUAUACAGAAGGUGUCUGUC”, for which the “apparent Kd” value under setting [3] came to 36.5 nM and the “apparent Kd” value under setting [4] was found to be 37.7 nM.

For “AGUUUCUCCGCAGGAUAUGUGCUCUUUAUCACAUGAGGAUCACCCAUGUCAGCCUACACGGCGAGACAGAAGGGUGGUGAUGCC”, the “apparent Kd” value under setting [3] stood at 88.6 nM and the “apparent Kd” value under setting [4] stood at 81.2 nM.

For “UACAUCUCGUAAGGAUAUACACGAGAUUCAAGUGUAGAAGGUACUAACAUGAGGAUCACCCAUGUAUACAUGGAUAAUAGAUAU”, the “apparent Kd” value by setting is: under setting [3], 91.6 nM; under setting [4], 59.7 nM.

On to “CAUUAAUUCAUUAUAGUAAUUAUACAGGAUAUGUAACAUGAGGAUCACCCAUGUAUUCUUGGUUAACAGAAGGGUAUUACAAGU”, for which the “apparent Kd” value under setting [1] was determined as 16.5 nM and the “apparent Kd” value under setting [2] came to 28.4 nM.

On to “GGAGGACAUGAGGAUCACCCAUGUGGAUGGGCGCUAGGAUAUGCGAGAGGAGGGAGUGGAGCAGAAGGAGUGGGUU”, for which the “apparent Kd” value under setting [3] is 65.6 nM and the “apparent Kd” value under setting [4] turned out to be 57.5 nM.

For the sequence “AAUGAGACCGCAGGAUAUCCACAUGAGGAUCACCCAUGUUCUCAGGUCGUAAGCACGACCUGCGAGGAGAAGGGCGACCUCAUA”, the “apparent Kd” value reads like this: under setting [3], 395 nM; under setting [4], 33.8 nM.

In the case of “CCGGAAACGGGUAGCUGUACAUGAGGAUCACCCAUGUGAUCAGAGGAUAUGGAUCCUAAUUGGAUCCAGAAGGCUGUCAGCUAC”, the “apparent Kd” value under setting [3] turned out to be 119 nM and the “apparent Kd” value under setting [4] was determined as 29.1 nM.

“AAUUCGUUCUAGAAGGUGCAUUUGUUAAACAUGCAAGGAUAUAGACAUGAGGAUCACCCAUGUCUAUGAGACAUCGGCCUCCUG”: the “apparent Kd” value worked out at 6.72 nM under setting [1] and 11.7 nM under setting [2].

Regarding “CAAACGUGAGGAUAUACAUGAGGAUCACCCAUGUGUUCCUCUAAACUGAAGAAGUAAUGUAGAAGGCACGUUUG”, the “apparent Kd” value under setting [1] came to 43.1 nM and the “apparent Kd” value under setting [2] was 19.4 nM.

“UGCUACGGAGGAUAUACAUGAGGAUCACCCAUGUGAGAGAUUUGGCCGAGAGGCCAGUGUAGAAGGCCGUAGCU”: the “apparent Kd” value stood at 68.9 nM under setting [1] and 416 nM under setting [2].

For the sequence “CGACUGUGAGGAUAUGGUGAGUAGUGCCUGAGCGCUGCUCACCAGAAGGCACAUGAGGAUCACCCAUGUAUAGC”, the “apparent Kd” value by setting is: under setting [1], 41.7 nM; under setting [2], 165 nM.

Take “UAGUGCGUUAGAGGAUAUUCAAGGUGAAAAAAAAAUACAUGAGGAUCACCCAUGUAAAAACAUGAGGAGAAGGCUGAUGUGCUA”: the “apparent Kd” value reads like this: under setting [3], 38.6 nM; under setting [4], 27.6 nM.

Turning to “GUAUGAGCGAUAGGAUAUACUGAGAUUGAAUGGGUAGAAGGAUCACUUGUGUGGAAGACAUGAGGAUCACCCAUGUCACGGGCC”, the “apparent Kd” value was 52.3 nM under setting [3] and 157 nM under setting [4].

With “AUUUAUGGCCAGAAGGACAUGAGGAUCACCCAUGUAGGAUAUGGACGAUUUUGCUCGGUGGUUCGUUUAGGAAGCACCGGUGGU”, the “apparent Kd” value under setting [3] is 9.59 nM and the “apparent Kd” value under setting [4] was determined as 7.02 nM.

Take “AACGGGUGGGUAGGAUAUGGCCAUGUCUCAUUGCUAGAAGGACCAGCUGCUACAUGAGGAUCACCCAUGUCGUAGUGCACCCAG”: the “apparent Kd” value reads like this: under setting [3], 105 nM; under setting [4], 15.6 nM.

“GGGUACAUCGGAGGAUAUCAUGUAAAUACAUGAGGAUCACCCAUGUCUAUGGAGACAUCGGAGAUUGAGAAGGCCGAUGUACCG”: the “apparent Kd” value under setting [3] came to 14.4 nM and the “apparent Kd” value under setting [4] came to 150 nM.

For the sequence “CGCUAAUAAUUAAUAUUAAUUGUACAGGAUAUGUAACAUGAGGAUCACCCAUGUAUUGGGUUUAAACAGAAGGGUAUAUUAGCG”, the “apparent Kd” value under setting [1] was determined as 387 nM and the “apparent Kd” value under setting [2] was 92.4 nM.

For the sequence “CUCUUGUGAGGAUAUCAGUAGUAAAAAAAUAAAAUUACUACUGAGAAGGCACAUGAGGAUCACCCAUGUACCUU”, the “apparent Kd” value reads like this: under setting [1], 22.9 nM; under setting [2], 22.7 nM.

Turning to “CGUUGUAACGCAGGAUAUCCAAAGCUUUUUGCAGGAGAAGGGUGUUACAUGAGGAUCACCCAUGUGAAGGCCCGCAUUCCUCAU”, the “apparent Kd” value by setting is: under setting [1], 5.57 nM; under setting [2], 6.41 nM.

“UGUCGGAGCAGAGGAUAUUACAUGAGGAUCACCCAUGUAUGAACCAAUAGCUGGAAACAGCAAGGUAAGAAGGCUGCUCCGACA”: the “apparent Kd” value under setting [1] was 5.24 nM and the “apparent Kd” value under setting [2] was 9.98 nM.

In the case of “AUUUGACACGUAGGAUAUCGCUCUAAUUUAACACGAGAAGGACGUACAUGAGGAUCACCCAUGUUAAAUGGUGUAGUUUAUUUG”, the “apparent Kd” value reads like this: under setting [1], 82.1 nM; under setting [2], 164 nM.

As to “GAAGCACAUGAGGAUCACCCAUGUAAGGAUAUAUUUCUGGUCCGGCCGGACCAGUACCGUAGAAGGUAUGUAAA”, the “apparent Kd” value was 13.5 nM under setting [1] and 13.9 nM under setting [2].

As for “CCUUCACAUGAGGAUCACCCAUGUCCUAGUCCGUCAGGAUAUAGCCCGCAUCCGCUGUGGCUAGAAGGGACUGCUG”, the “apparent Kd” value is 141 nM under setting [3] and 235 nM under setting [4].

For the sequence “GCCUGCUGGCGAGGAUAUUCUGUGCGGUUCCAGCUCGUGUCUGUUACAUGAGGAUCACCCAUGUGGGAGAAGGUGUCUGUGGCC”, the “apparent Kd” value by setting is: under setting [1], 6 nM; under setting [2], 5.73 nM.

Turning to “CGCAUGCGUAGUAUUAGUUGCUGACAGGAUAUGACAUGAGGAUCACCCAUGUGAAAUAAGAAGAGUCAGAAGGGUCACGAUGCG”, the “apparent Kd” value by setting is: under setting [1], 16.8 nM; under setting [2], 9.58 nM.

For the sequence “GAACAUGAGGAUCACCCAUGUUCUCCAGAAGGCCGUACAUUUAAAAGUGGAUGGAUUAGUAUUGCGGAGGAUAUGGAGGUGCAA”, the “apparent Kd” value reads like this: under setting [3], 102 nM; under setting [4], 61.1 nM.
